# From ChEMBL document CHEMBL1159317, “Flavonoids from Ulex airensis and Ulex europaeus ssp. europaeus” (J Nat Prod, 2002)
# The source made the active and inactive calls. No cut-off for these calls is given here.
# System: Cladosporium cucumerinum
# Experiment: Induction of growth of Cladosporium cucumerinum CCMI 206 at 100 ug by bioautographic TLC bioassay
# Format: functional, organism-based
# Procedure, shortened: (§1)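 Bioautography on developed TLC plates against the fungus C. cucumerinum strain CCMI 206, obtained from the CCMI culture collection. Procedure followed Homans and Fuchs.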
row,Compound,Activity
1,COc1cc2c(cc1O)[C@@H]1Oc3cc4c(cc3[C@@H]1CO2)OCO4,Active
2,COc1c(O)cc2c(c1OC)OC[C@H]1c3cc4c(cc3O[C@@H]21)OCO4,Active

# System: Cladosporium cucumerinum
# Experiment: Antifungal activity against Cladosporium cucumerinum CCMI 206 at 100 ug by bioautographic TLC bioassay
# Format: functional, organism-based
# Procedure, shortened: as §1
row,Compound,Activity
1,CC1(C)C=Cc2c(cc3occ(-c4ccc(O)cc4)c(=O)c3c2O)O1,inactive
2,CC1(C)C=Cc2cc(-c3coc4cc5oc(C(C)(C)O)cc5c(O)c4c3=O)ccc2O1,inactive
3,CC1(C)C=Cc2cc(-c3coc4cc5c(c(O)c4c3=O)CC(C(C)(C)O)O5)ccc2O1 (configuration not stated),inactive
4,COc1cc(O)c2c(=O)c(-c3ccc(O)c(CC=C(C)C)c3)coc2c1CC=C(C)C,Active
5,CC1(C)C=Cc2c(ccc(-c3coc4cc(O)cc(O)c4c3=O)c2O)O1,Active
6,CC(C)=CCc1c(O)cc2occ(-c3ccc4c(c3)C=CC(C)(C)O4)c(=O)c2c1O,inactive
7,CC1(C)C=Cc2c(cc(O)c3c(=O)cc(-c4ccc(O)cc4)oc23)O1,inactive
8,COc1cc2c(cc1OC)[C@@H]1Oc3cc4c(cc3[C@@H]1CO2)OCO4,Active
9,COc1cc2c(cc1C1COc3cc(O)ccc3C1=O)OCO2 (configuration not stated),Active
10,CC(C)=CCc1cc(-c2coc3cc(O)c(CC=C(C)C)c(O)c3c2=O)ccc1O,inactive
